This excerpt belongs to a sample that is enriched for hits.
H69AR inhibit: blocks growth of human H69AR lung tumor cells; H69AR lung tumor viability, ATP luminescence, 72 h; hits give low values; viability, % at 10 µM; 85,000 tested, 6% active; AID 598;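 active = viability at or below 40%; inactive = viability above 40%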;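 also: multidrug resistant small cell line overexpressing MRP-1 efflux transporter; 100% = mean luminescence of untreated control wells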
HCT116 bCat-KO: beta-catenin-lacking colon tumor cell growth suppression | HCT116 beta-catenin knockout viability, CellTiter-Glo, 60 h; hits give low values | viability, % at 10 µM | 140,000 tested, 1.5% active | AID 818;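 active = viability at or under a set limit, the compound median less 4 SD, cut at about 6% in these data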;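 also: 0% = Hyamine 1622 control at 20 µM and 100% = untreated cell control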
PTEN del growth: growth suppressors of cells with PTEN tumor suppressor deletion | 140,000 tested, 1.2% active | HCT116 PTEN-null viability, CellTiter-Glo, 60 h; hits give low values | viability, % at 10 µM;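 active = viability at or below a set limit, 4 SD under the median of all tested compounds, cut at about 3.7% in these data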;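 also: PTEN knockout HCT116 line with beta catenin targeted HCT116 as companion control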
Fibroblast inh: blocks proliferation of human lung fibroblasts. 85,000 tested, 1.1% active. LL 47 human lung fibroblast viability, ATP luminescence; hits give low values. AID 719. viability, % at 10 µM;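 active = viability at or below 50% in the single dose screen; inactive = viability above 50%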;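 also: compound exposure lasted 72 h before the ATP readout; 100% = median luminescence of untreated cell-only wells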
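Times – overnight cell rest, 72 h compound treatment at 37 °C · Test system – human lung fibroblast line LL 47, low passage · Amount – 1,150 cells in each well · Controls – cell-only wells, no compound · Doses – 0.1% DMSO in all compound wells · Measured by – CellTiter-Glo luminescence · Buffer or medium – IMEM plus 15% FBS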
HUVEC prolif 384: human endothelial cell proliferation inhibition | HUVEC proliferation, CellTiter-Glo luminescence, 72 h; hits give low values | viability, % at 10 µM (by protocol) | 86,000 tested, 1.1% active | AID 648;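 active = viability at or below 30%; inactive = viability above 30%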;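 also: 100% = median luminescence of DMSO-only cell control wells on each plate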
An asterisk follows results filed as active.

Cc1noc(C)c1CSc1nc2sc(C)c(C)c2c(=O)n1C1CCCC1 was read as H69AR inhibit 47.6, HCT116 bCat-KO 36.4, PTEN del growth 46.5, Fibroblast inh 92.0 and HUVEC prolif 384 76.4.
For CN=C(Nc1cc(Cl)ccc1Cl)SC1CC(=O)N(c2ccc(C(=O)OC)cc2)C1=O (stereo unspecified) the results were HCT116 bCat-KO 38.2 and PTEN del growth 43.9.
For CS(=O)(=O)c1ccc(Sc2nc3ccccc3[nH]2)c([N+](=O)[O-])c1 the results were H69AR inhibit 1.1*, HCT116 bCat-KO 65.4, PTEN del growth 60.6, Fibroblast inh 96.7 and HUVEC prolif 384 100.5.
`COc1ccc(N=Nc2nc3cc(Br)c(Br)cc3n2C)c(OC)c1` gave HCT116 bCat-KO 70.9 and PTEN del growth 64.2.
CCN(CC)c1ccc(C(=O)NC(=S)Nc2cc(S(=O)(=O)N3CCOCC3)ccc2-n2cncn2)cc1 was read as HCT116 bCat-KO 94.3 and PTEN del growth 65.6.
For COc1ccc(C2=[N+](C)CCn3cccc32)c(OC)c1 the results were HCT116 bCat-KO 52.3 and PTEN del growth 62.5.
`COc1ccc(C2NC(C(=O)O)Cc3c2[nH]c2ccccc32)cc1OC` (stereo unspecified) gave H69AR inhibit 82.7, HCT116 bCat-KO 93.1, PTEN del growth 92.2, Fibroblast inh 92.4 and HUVEC prolif 384 89.4.
Cc1nc(N2CCOCC2)c2cc(-c3ccccc3)sc2n1 was read as H69AR inhibit 81.2, HCT116 bCat-KO 50.1, PTEN del growth 56.2, Fibroblast inh 86.6 and HUVEC prolif 384 82.6.
For CCc1ccc(/C=C/C(=O)c2cc(Br)ccc(=O)c2O)cc1 the results were HCT116 bCat-KO 5.1* and PTEN del growth 7.0.
For CC(NC(=O)c1ccccc1)c1nc2ccccc2n1Cc1ccccc1F (stereo unspecified) the results were H69AR inhibit 11.6*, HCT116 bCat-KO 76.1, PTEN del growth 66.5, Fibroblast inh 91.6 and HUVEC prolif 384 103.5.
CCOC(=O)/C=C/S(=O)(=O)c1ccc(NC(C)=O)cc1 was read as H69AR inhibit -0.2*, HCT116 bCat-KO 81.3, PTEN del growth 76.1, Fibroblast inh 13.8* and HUVEC prolif 384 68.2.
Screening O=C(CN1CCN(Cc2ccccc2)CC1)c1ccccc1 returned H69AR inhibit 86.8, HCT116 bCat-KO 93.4, PTEN del growth 101.4, Fibroblast inh 96.4 and HUVEC prolif 384 104.2.
`O=C(CCC(=O)c1ccc(F)cc1)Nc1cccc(S(=O)(=O)Nc2cccc(Cl)c2)c1` gave HCT116 bCat-KO 75.4 and PTEN del growth 76.9.
For CC1(C)CC2CC(C)(CN2C(=O)COC(=O)CNC(=O)c2ccc(Cl)c(Cl)c2)C1 (stereo unspecified) the results were HCT116 bCat-KO 88.9 and PTEN del growth 85.8.
`FC(F)(F)COc1nc(N2CCOCC2)nc(N(c2ccccc2)c2ccccc2)n1` gave H69AR inhibit 39.9*, HCT116 bCat-KO 62.7, PTEN del growth 61.8, Fibroblast inh 94.2 and HUVEC prolif 384 92.4.
CC(NC(=O)CN1C(=O)NC(Cc2ccccc2)(Cc2ccccc2)C1=O)C12CC3CC(CC(C3)C1)C2 (stereo unspecified) was read as H69AR inhibit 6.3*, HCT116 bCat-KO 74.4, PTEN del growth 62.3, Fibroblast inh 88.8 and HUVEC prolif 384 74.2.
`CCC1(C)Cc2c(sc3c2c2ncnn2c2nnc(SCC(=O)NCc4ccco4)n32)CO1` (stereo unspecified) gave H69AR inhibit 37.1*, HCT116 bCat-KO 66.6, PTEN del growth 68.3, Fibroblast inh 96.3 and HUVEC prolif 384 77.8.
For Nc1c(C(=O)c2ccccc2)sc2snc(SCC(=O)c3ccccc3)c12 the results were HCT116 bCat-KO 71.1 and PTEN del growth 66.3.
`CCOC(=O)C(C(C)=O)c1c(Br)c(O)c(O)c2c(C(=O)c3ccc(C)cc3)coc12` (stereo unspecified) gave H69AR inhibit 1.4*, HCT116 bCat-KO 1.3*, PTEN del growth 1.7*, Fibroblast inh 10.3* and HUVEC prolif 384 59.5.
`Cn1c(=O)[nH]c(=O)c2c1nc(CN1CCN(c3cccc(Cl)c3)CC1)n2CCCc1ccccc1` gave H69AR inhibit 57.1, HCT116 bCat-KO 67.3, PTEN del growth 74.5, Fibroblast inh 95.2 and HUVEC prolif 384 82.4.
S=C(Nc1ccc(Cl)c(Cl)c1)NC1CCN(Cc2ccccc2)CC1 was read as HCT116 bCat-KO 3.8* and PTEN del growth 7.9.
O=C(Nc1ccc(Br)cc1)c1ccc(N2C(=O)C3CC=C(Cl)CC3C2=O)cc1 (stereo unspecified) was read as H69AR inhibit 25.4*, HCT116 bCat-KO 89.1, PTEN del growth 85.0, Fibroblast inh 91.7 and HUVEC prolif 384 36.4.
For Cc1ccc2[nH]c3c(NCCN4CCOCC4)ncnc3c2c1 the results were H69AR inhibit 61.0, HCT116 bCat-KO 91.7, PTEN del growth 88.4, Fibroblast inh 95.7 and HUVEC prolif 384 94.0.
`COc1ccc(C(=O)N/C(=C/c2cccs2)c2nc3ccccc3[nH]2)cc1OC` gave HCT116 bCat-KO 80.4 and PTEN del growth 70.7.
CCN(CC(=O)Nc1ccc2c(c1)CCC2)Cc1nc2ccccc2c(=O)[nH]1 was read as H69AR inhibit 33.2*, HCT116 bCat-KO 75.3, PTEN del growth 70.7, Fibroblast inh 85.5 and HUVEC prolif 384 83.9.
For O=C(O)COc1ccc(/C=N/n2cnc3scc(-c4cccs4)c3c2=O)cc1 the results were HCT116 bCat-KO 97.6 and PTEN del growth 108.1.
For CN(C)CCCN(C(=O)c1ccc2c(c1)CCCC2)c1nc2ccc(F)cc2s1 the results were HCT116 bCat-KO 8.2 and PTEN del growth 2.7*.
CC1CN(c2nc(-c3ccc(Br)cc3)nnc2-c2ccccc2)CC(C)N1 (stereo unspecified) was read as HCT116 bCat-KO 0.9* and PTEN del growth 1.0*.
For C/C(CC(=O)NC1CCCC1)=N\NC(=O)c1ccc([N+](=O)[O-])c(Cl)c1 the results were HCT116 bCat-KO 90.1 and PTEN del growth 97.2.
For CCOC(=O)c1cnc2c(N=Nc3ccccc3)c(N)nn2c1N the results were HCT116 bCat-KO 85.8 and PTEN del growth 94.8.
Screening CC/C(=N\NC(=O)C(N)=O)c1ccccc1O returned HCT116 bCat-KO 74.7 and PTEN del growth 80.5.
`Cn1ccnc1SCC(=O)c1ccc(Br)cc1` gave H69AR inhibit 28.7*, HCT116 bCat-KO 81.0, PTEN del growth 72.8, Fibroblast inh 95.9 and HUVEC prolif 384 87.8.
For O=c1[nH]c2cc3c(cc2cc1C(c1nnnn1C1CCCC1)N1CCSCC1)OCCO3 (stereo unspecified) the results were H69AR inhibit 6.4*, HCT116 bCat-KO 66.6, PTEN del growth 12.2, Fibroblast inh 80.5 and HUVEC prolif 384 65.4.
`O=C(CCCCn1c(=O)c2ccccc2n(Cc2ccc(F)cc2)c1=O)NCc1ccco1` gave H69AR inhibit 22.4*, HCT116 bCat-KO 12.8, PTEN del growth 12.9, Fibroblast inh 70.4 and HUVEC prolif 384 55.8.
Screening O=C(COC(=O)C1CCN(S(=O)(=O)c2ccccc2)CC1)NC(=O)c1ccc(OC(F)F)cc1 returned HCT116 bCat-KO 97.0 and PTEN del growth 108.0.
For O=C(Nc1c(C(=O)Nc2cccc(F)c2)oc2ccccc12)c1ccc2c(c1)OCO2 the results were H69AR inhibit 24.4*, HCT116 bCat-KO 74.4, PTEN del growth 73.4, Fibroblast inh 70.9 and HUVEC prolif 384 73.9.

Screens: PubChem BioAssay, SRMLSC
